Reference: article PMC10791069 (SLAS discovery : advancing life sciences R & D, 2019)
Read-outs that look alike come from different tables or passages of the source.

Tests used:
[1] = biological target: T1, CTG engineered firefly luciferase (Photuris pensylvanica, UniProt Q27757); experiment: CellTiter-Glo luciferase counter-assay; format: biochemical; conditions: read-out: EC50 CTG Luciferase; cell-free media with CTG and ATP added as substrate
T1 sequence (Q27757 1-545): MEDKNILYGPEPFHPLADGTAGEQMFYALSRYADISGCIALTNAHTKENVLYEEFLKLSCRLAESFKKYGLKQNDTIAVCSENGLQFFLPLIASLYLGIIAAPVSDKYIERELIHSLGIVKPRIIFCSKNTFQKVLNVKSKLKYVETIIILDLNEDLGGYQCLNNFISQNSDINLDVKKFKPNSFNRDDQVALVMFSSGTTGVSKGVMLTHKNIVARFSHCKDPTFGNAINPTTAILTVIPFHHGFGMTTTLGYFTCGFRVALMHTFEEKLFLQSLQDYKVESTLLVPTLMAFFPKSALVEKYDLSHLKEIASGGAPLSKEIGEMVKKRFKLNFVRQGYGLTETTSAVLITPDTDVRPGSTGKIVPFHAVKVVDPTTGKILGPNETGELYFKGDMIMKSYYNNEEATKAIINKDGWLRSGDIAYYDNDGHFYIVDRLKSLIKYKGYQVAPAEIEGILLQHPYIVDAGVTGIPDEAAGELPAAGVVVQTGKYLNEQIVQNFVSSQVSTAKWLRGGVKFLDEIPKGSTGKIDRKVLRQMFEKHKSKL

[2] = biological target: Photinus pyralis luciferase (Photinus pyralis, UniProt P08659); experiment: Firefly luciferase inhibition assay; format: biochemical; conditions: read-out: EC50 Luciferase; 10 nM Photinus pyralis luciferase, 10 μM ATP, 10 μM D-Luciferin
[3] = system: HEK293 cells; experiment: Bright-field microscopy of treated cells; format: cell-based, human; conditions: 48 hr, at concentrations suggested to be cytotoxic by CTG dose-response data
[4] = system: HEK 293 cells; experiment: CellTiter-Glo cytotoxicity qHTS, HEK 293; format: cell-based, human; conditions: for cell killing of HEK 293 compared with cancer cell line KB-3–1 (in words): pan-active outliers, 12 dose-point confirmation; for cell killing of HEK 293 cells (in words): 48 hr; for EC50: read-out: EC50 HEK 293
Procedure, shortened: (§1)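 HEK 293 (250 cells/well) or NIH 3T3 (400 cells/well) are seeded in 5 μL. Dosing: annotated library 8-pt (0.6 nM–46 μM) or 11-pt (0.8 nM–46 μM); diversity library 4-pt, mostly 115, 58, 12 and 2.3 μM; cherry-picks confirmed over 12 points, 0.3 nM–46 μM final. Incubate 48 hr at 37 °C, then read CellTiter-Glo luminescence after 10 min. Normalize to DMSO and 9.2 μM bortezomib; EC50 from a four-parameter logistic fit.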

[5] = system: NIH 3T3 cells; experiment: CellTiter-Glo cytotoxicity qHTS, NIH 3T3; format: cell-based, murine; conditions: for cell killing of NIH 3T3 compared with cancer cell line KB-3–1 (in words): pan-active outliers, 12 dose-point confirmation; for cell killing of NIH 3T3 cells (in words): 48 hr; for EC50: read-out: EC50 NIH 3T3
Procedure, shortened: as §1

[6] = system: CRL-7250 cells; experiment: CellTiter-Glo cytotoxicity qHTS, CRL-7250; format: cell-based, human; conditions: for cell killing of CRL-7250 cells (in words): CellTiter-Glo, 48 hr
Procedure, shortened: (§2)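 CRL-7250 (primary) or HaCat cells are seeded at 500 cells/well in 5 μL medium. Test compound is pin-transferred as an 8-pt series (0.6 nM–46 μM, 1:5) or an 11-pt series (0.8 nM–46 μM, 1:3). Incubate 48 hr at 37 °C and 85% humidity. Add CellTiter-Glo and read luminescence after 10 min at room temperature. Normalize to DMSO (0%) and 9.2 μM bortezomib (−100%); EC50 comes from a four-parameter logistic fit.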

[7] = system: KB 3–1 cells; experiment: CellTiter-Glo cytotoxicity qHTS, KB 3-1; format: cell-based, human; conditions: for cell killing of KB 3–1 cells (in words): 48 hr; for EC50: read-out: EC50 KB 3–1
Procedure, shortened: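 HeLa-derived KB 3–1 cells are seeded at 500 cells/well in 5 μL. Annotated library is tested 8-pt (0.6 nM–46 μM, 1:5) or 11-pt (0.8 nM–46 μM, 1:3); cherry-picks are retested 12-pt, 0.3 nM–46 μM final. Incubate 48 hr at 37 °C, then read CellTiter-Glo luminescence after 10 min at room temperature. Normalize to DMSO and 9.2 μM bortezomib; EC50 from a four-parameter logistic fit.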

[8] = system: HaCat cells; experiment: CellTiter-Glo cytotoxicity qHTS, HaCat; format: cell-based, human
Procedure, shortened: as §2

[9] = CellTiter-Glo, 48 hr incubation

Sequence of Photinus pyralis luciferase (P08659 whole entry): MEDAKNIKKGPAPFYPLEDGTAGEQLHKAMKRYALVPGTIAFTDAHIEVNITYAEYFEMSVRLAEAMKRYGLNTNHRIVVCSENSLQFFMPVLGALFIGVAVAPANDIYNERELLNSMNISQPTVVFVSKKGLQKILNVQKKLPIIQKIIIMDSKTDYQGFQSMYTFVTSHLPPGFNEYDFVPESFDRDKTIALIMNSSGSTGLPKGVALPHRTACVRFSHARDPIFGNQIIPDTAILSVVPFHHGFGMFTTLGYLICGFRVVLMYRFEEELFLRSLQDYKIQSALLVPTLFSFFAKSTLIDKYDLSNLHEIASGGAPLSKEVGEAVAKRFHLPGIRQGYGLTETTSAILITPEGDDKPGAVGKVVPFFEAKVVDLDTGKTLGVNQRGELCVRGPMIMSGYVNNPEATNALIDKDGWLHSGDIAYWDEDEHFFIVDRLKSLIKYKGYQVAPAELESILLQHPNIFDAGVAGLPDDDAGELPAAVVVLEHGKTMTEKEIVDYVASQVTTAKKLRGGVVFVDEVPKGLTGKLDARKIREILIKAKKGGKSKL

O=C1c2cnc(-c3cc4ccccc4o3)nc2OCCN1c1ccccc1 [NCGC00413607]
EC50 [1]: 7300 nM | EC50 [2]: 80 nM | cell growth by bright-field microscopy [3]: unaffected cell growth

Cc1nn2c(c1-c1ccccc1-c1ccccc1)N(CC1CC1)CCC2 [NCGC00420435]
cell killing of HEK 293 compared with cancer cell line KB-3–1 (in words) [4]: greater cell killing | cell killing of NIH 3T3 compared with cancer cell line KB-3–1 (in words) [5]: greater cell killing

Cc1nn2c(c1-c1ccccc1-c1ccccc1)N(Cc1ccc(O)cc1)CCC2 [NCGC00420512]
cell killing of HEK 293 compared with cancer cell line KB-3–1 (in words) [4]: greater cell killing | cell killing of NIH 3T3 compared with cancer cell line KB-3–1 (in words) [5]: greater cell killing

COc1cccc(-c2ncc3c(n2)OCCN(c2ccccc2)C3=O)c1 [NCGC00413522]
EC50 [1]: 26600 nM | EC50 [2]: 890 nM | cell growth by bright-field microscopy [3]: unaffected cell growth

c1cc(-c2cnn3cc(-c4ccc(N5CCNCC5)cc4)cnc23)c2cccnc2c1 [LDN-212854]
cell killing of CRL-7250 cells (in words) [6]: no effect | cell killing of HEK 293 cells (in words) ([4]; CellTiter-Glo): partial killing | EC50 [4, 9]: 16400 nM | cell killing of NIH 3T3 cells (in words) ([5]; CellTiter-Glo): no effect | cell killing of KB 3–1 cells (in words) ([7]; CellTiter-Glo): complete killing | EC50 [7, 9]: 4100 nM

Cc1nn2c(c1-c1ccccc1Oc1ccccc1)N(Cc1ccccc1O)CCC2 [NCGC00420455]
cell killing of HEK 293 compared with cancer cell line KB-3–1 (in words) [4]: greater cell killing | cell killing of NIH 3T3 compared with cancer cell line KB-3–1 (in words) [5]: greater cell killing

O=C(c1ccc(Cl)cc1)N1CCOCC2(CN(Cc3cc(F)cc(F)c3)C2)C1 [NCGC00419015]
EC50 [4, 9]: 510 nM | EC50 [5, 9]: 720 nM | EC50 [7, 9]: 640 nM

O=C(Nc1ccccc1)OC[C@H]1C[C@@H]2CCN1C[C@@H]2c1cc(C2CCCC2)nc(-c2ccncc2)n1 [NCGC00421344]
potency in HEK 293 cell relative to the other two cell lines (NIH 3T3, KB 3–1) ([4]; CellTiter-Glo EC50 comparison): > 10 fold

COc1ncc2cc(C(=O)Nc3cc(C(=O)NCc4cccc(Cl)c4)ccc3Cl)c(=O)[nH]c2n1 [TC-S7004]
cell killing of CRL-7250 cells (in words) [6]: no effect | cell killing of HEK 293 cells (in words) ([4]; CellTiter-Glo): no effect | cell killing of NIH 3T3 cells (in words) ([5]; CellTiter-Glo): no effect | cell killing of KB 3–1 cells (in words) ([7]; CellTiter-Glo): complete killing | EC50 [7, 9]: 3200 nM | cell killing of HaCat cells (in words) ([8]; CellTiter-Glo, 48 hr): no effect

CC(C)C[C@H](NC(=O)[C@@H](NC(=O)c1cccc(-c2ccccc2)n1)[C@@H](C)O)B(O)O [delanzomib]
EC50 ([6]; Homo sapiens, 48 h, read-out: EC50 CRL-7250): 205 nM | EC50 ([4]; Homo sapiens, HEK293, 48 h): 148 nM | EC50 ([5]; Mus musculus, NIH3T3, 48 h): 82 nM | EC50 ([7]; Homo sapiens, KB 3-1, 48 h): 186 nM | EC50 ([8]; Homo sapiens, HaCaT, 48 h, read-out: EC50 HaCat): 326 nM
